The values below come from paper PMC8408915 (Biochemistry, 2021).

The assay addresses T1, KDAC8 (Homo sapiens, UniProt Q9BY41).
T1 sequence (Q9BY41 1-377): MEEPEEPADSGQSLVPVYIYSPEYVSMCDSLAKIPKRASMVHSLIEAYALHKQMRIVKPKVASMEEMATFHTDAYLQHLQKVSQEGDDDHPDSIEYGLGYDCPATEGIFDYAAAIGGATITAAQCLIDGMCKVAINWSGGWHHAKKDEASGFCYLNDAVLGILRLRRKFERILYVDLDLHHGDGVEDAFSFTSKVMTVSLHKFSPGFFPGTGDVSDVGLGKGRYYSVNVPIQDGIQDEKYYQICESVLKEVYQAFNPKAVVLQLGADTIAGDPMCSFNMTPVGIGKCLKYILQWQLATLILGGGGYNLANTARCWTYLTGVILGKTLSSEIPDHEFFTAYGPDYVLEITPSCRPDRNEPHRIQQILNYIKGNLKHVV
The assay is described as follows: KDAC8 endpoint in vitro deacetylation activity assay. The assay is classed as biochemical. Conditions: low ionic strength buffer; 200 nM KDAC8, 100 μM peptide, 25 °C, 15-60 min; average of n≥3; limit of reliable detection 0.0004 s^−1. A digest of the protocol: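 KDAC8 carried a C-terminal His6 tag. It was expressed in ExpiSf9 cells after bacmid transfection (28 °C, 5 days, then 2 days of suspension amplification) and purified on cobalt (TALON) affinity resin. Peptides were N-terminally acetylated and C-terminally amidated. Buffer was 30 mM potassium phosphate pH 7.6 with 5% glycerol and no KCl. Product was detected with fluorescamine, and endpoint activity was averaged.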

On to ITGK^acPSG, for which the “Specific activity of KDAC8 with biologically relevant putative KDAC substrates” value was “- (- indicates no activity above the limit of reliable detection (0.0004 s^−1).)”. For SHLK^acAHL, the “Specific activity of KDAC8 with biologically relevant putative KDAC substrates” value is listed as “- (- indicates no activity above the limit of reliable detection (0.0004 s^−1).)”. With QTAK^acDAG the entry was “- (- indicates no activity above the limit of reliable detection (0.0004 s^−1).)”; with LSGK^acGNP, “- (- indicates no activity above the limit of reliable detection (0.0004 s^−1).)”; with GALK^acAPS, “- (- indicates no activity above the limit of reliable detection (0.0004 s^−1).)”. SVRK^acGIM: the “Specific activity of KDAC8 with biologically relevant putative KDAC substrates” value is recorded as 0.0036 ± 0.0008 s^−1. EIGK^acTLA: the “Specific activity of KDAC8 with biologically relevant putative KDAC substrates” value is recorded as “- (- indicates no activity above the limit of reliable detection (0.0004 s^−1).)”. With TGGK^acAPR, the “Specific activity of KDAC8 with biologically relevant putative KDAC substrates” value was “- (- indicates no activity above the limit of reliable detection (0.0004 s^−1).)”. With PEAK^acSLL the entry was “- (- indicates no activity above the limit of reliable detection (0.0004 s^−1).)”; with AARK^acSAP, 0.0026 ± 0.0002 s^−1; with GVGK^acYIN, 0.0007 ± 0.0004 s^−1.

APRK^acQLA: the “Specific activity of KDAC8 with biologically relevant putative KDAC substrates” value stood at 0.00163 ± 0.00014 s^−1. With LGGK^acQRA the entry was “- (- indicates no activity above the limit of reliable detection (0.0004 s^−1).)”. The entry for GTAK^acSVT is “- (- indicates no activity above the limit of reliable detection (0.0004 s^−1).)”. The entry for EVGK^acLLN is “- (- indicates no activity above the limit of reliable detection (0.0004 s^−1).)”.
